Molecules are shown by their SMILES. In all, about 330,000 compounds went through this assay and about 1,000 (0.3%) were called active.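 Rule for the calls: active = activity change at or below -40% at 20 µM; inactive = the rest.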 This excerpt belongs to a sample that is enriched for actives.

The target of the assay is Apoptotic protease-activating factor 1 (Homo sapiens) (UniProt O14727). Briefly: activators of human Apaf-1 apoptosome, primary screen, biochemical, DEVD-Rh110 fluorescence, uHTS (AID 489031). Conditions: Apaf-1 apoptosome caspase-3 activation, at 20 µM, hits give low values. The method in brief: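 Material: reconstituted apoptosome of Apaf-1, cytochrome c, caspase-9, procaspase-3; times: 30 min preincubation, 50 min reaction, room temperature; measured by: fluorescence, 540 nm emission, 480 nm excitation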
Chain of Apoptotic protease-activating factor 1 (Homo sapiens) (O14727 whole entry, looked up): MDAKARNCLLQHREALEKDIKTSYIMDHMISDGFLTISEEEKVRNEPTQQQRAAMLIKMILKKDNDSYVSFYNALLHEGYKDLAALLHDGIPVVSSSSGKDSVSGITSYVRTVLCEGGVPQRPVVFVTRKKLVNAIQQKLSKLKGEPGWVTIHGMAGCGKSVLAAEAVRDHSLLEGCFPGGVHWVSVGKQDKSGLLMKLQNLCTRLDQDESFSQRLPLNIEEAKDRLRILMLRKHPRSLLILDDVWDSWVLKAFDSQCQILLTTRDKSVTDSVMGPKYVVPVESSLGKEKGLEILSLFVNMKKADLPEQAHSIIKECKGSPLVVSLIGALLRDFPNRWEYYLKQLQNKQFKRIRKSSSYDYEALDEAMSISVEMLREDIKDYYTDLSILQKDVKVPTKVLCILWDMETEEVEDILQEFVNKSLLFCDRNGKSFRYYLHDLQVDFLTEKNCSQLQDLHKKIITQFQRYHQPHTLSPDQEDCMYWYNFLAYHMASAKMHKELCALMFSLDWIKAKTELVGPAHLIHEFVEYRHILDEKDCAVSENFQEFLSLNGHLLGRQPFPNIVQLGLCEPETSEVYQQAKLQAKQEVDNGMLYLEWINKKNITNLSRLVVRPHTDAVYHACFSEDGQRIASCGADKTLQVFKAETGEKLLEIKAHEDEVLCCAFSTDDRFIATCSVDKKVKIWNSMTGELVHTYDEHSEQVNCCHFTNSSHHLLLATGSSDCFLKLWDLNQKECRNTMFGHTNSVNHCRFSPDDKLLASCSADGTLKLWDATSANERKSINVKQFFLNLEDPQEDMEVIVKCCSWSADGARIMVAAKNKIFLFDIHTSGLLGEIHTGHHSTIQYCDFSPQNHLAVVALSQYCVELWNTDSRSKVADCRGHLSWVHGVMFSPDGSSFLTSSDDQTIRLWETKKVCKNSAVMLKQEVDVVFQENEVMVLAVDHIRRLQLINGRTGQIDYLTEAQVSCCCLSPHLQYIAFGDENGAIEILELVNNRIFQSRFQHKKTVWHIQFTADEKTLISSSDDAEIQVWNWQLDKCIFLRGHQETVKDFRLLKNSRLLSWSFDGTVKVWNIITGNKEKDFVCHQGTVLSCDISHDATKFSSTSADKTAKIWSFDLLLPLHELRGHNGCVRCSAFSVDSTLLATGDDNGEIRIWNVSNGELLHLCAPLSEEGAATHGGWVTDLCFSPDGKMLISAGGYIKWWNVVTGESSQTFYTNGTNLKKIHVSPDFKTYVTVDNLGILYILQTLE
`O=C(Cc1cc(=O)[nH][nH]1)N/N=C/c1ccccc1[N+](=O)[O-]`: the activity change, negative = activation was 40.8% (inactive).

For the molecule `CC(=O)CCC(=O)c1ccc2ccccc2c1`, the activity change, negative = activation was -178% (active).

As to `O=[N+]([O-])c1ccc2nc(-c3ccccn3)[nH]c2c1`, the activity change, negative = activation was -143% (active).

Regarding `O=C(CSc1nc2ccccc2c(=O)[nH]1)Nc1nc(-c2ccc(Br)cc2)cs1`, the activity change, negative = activation was -74% (active).

With `Nc1cc(C(F)(F)F)ccc1N1CCOCC1`, the activity change, negative = activation is -185% (active).

Regarding `Oc1ccc(N=Cc2c(O)ccc3ccccc23)cc1`, the activity change, negative = activation is 87.2% (inactive).

As for `CCc1nn(CCCN2CCN(c3cccc(Cl)c3)CC2)c(=O)n1CCOc1ccccc1`, the activity change, negative = activation was 23.5% (inactive).

As for `Cc1ccc(S(=O)(=O)N2CCOCC2)cc1C(=O)NC(=S)N(Cc1ccccc1)C(C)C`, the activity change, negative = activation is -57.7% (active).

Turning to `Cc1ccc(-c2nc(SCC(=O)Nc3ccccc3OC(F)F)c3c(C)c(C(=O)O)sc3n2)cc1`, the activity change, negative = activation is -98.5% (active).

For `O=[N+]([O-])c1c(NCCO)cc(Sc2nc3ccccc3s2)c2nonc12`, the activity change, negative = activation is 90.7% (inactive).

Consider `Cc1ccc(S(=O)(=O)c2c(N)n(C)c3nc4ccccc4nc23)cc1`, for which the activity change, negative = activation is -405% (active).

`Cc1ccc2nc(N3CCN(C(=O)c4ccco4)CC3)sc2c1`: the activity change, negative = activation is 41.9% (inactive).

As to `O=C1Nc2ccc([N+](=O)[O-])cc2C1=Nc1cccc(CO)c1`, the activity change, negative = activation was 41.2% (inactive).

Take `CC(C)CC[n+]1ccn(C2=C([O-])c3ccccc3C(=O)/C2=N\S(=O)(=O)c2ccccc2)c1`: the activity change, negative = activation is 55.3% (inactive).

As for `Cc1[nH]n(-c2ccccc2)c(=O)c1/C=N/NC(=O)c1ccoc1C`, the activity change, negative = activation is 61.5% (inactive).

Consider `COc1ccc2sc(-c3ccccc3OC)c(-c3ccc(OCCN4CCCC4)cc3)c2c1`, for which the activity change, negative = activation was 73.4% (inactive).

In the case of `N#Cc1c(N2CCCCC2)nc(N)c2c(N)nc(SCC(=O)O)cc12`, the activity change, negative = activation is 96% (inactive).

On to `Clc1cccc(-c2nc3nc4ccccc4nc3n2Cc2ccco2)c1`, for which the activity change, negative = activation is -136% (active).

With `Cc1oc2c(c1C(=O)N1CCOCC1)C(=O)c1ccccc1C2=O`, the activity change, negative = activation is 65.9% (inactive).

As for `C#CCOCCOCCOCCNc1nc(N2CCN(C(=O)CCCCCCCCCCNC(=O)[C@H](CCCCN)n3cc(C)nn3)CC2)nc(N2CCN(C(=O)CCCCCCCCCCNC(=O)[C@H](CO)n3cc(CCCSC)nn3)CC2)n1`, the activity change, negative = activation was 59.7% (inactive).

`Brc1ccc(/C=N/N2CCN(C3c4ccccc4-c4ccccc43)CC2)s1`: the activity change, negative = activation was -255% (active).

Consider `COCCNC(=O)Nc1ccc2nc(-c3ccco3)c(-c3ccco3)nc2c1`, for which the activity change, negative = activation was 64.8% (inactive).

As for `CCC(C)(C)c1ccc(OCC(=O)N(C)C)c(C(C)(C)CC)c1`, the activity change, negative = activation was 56.5% (inactive).

Regarding `CCOC(=O)C1CCN(C(=O)c2cccc(S(=O)(=O)N(CC)c3ccccc3)c2)CC1`, the activity change, negative = activation is 45.2% (inactive).

As for `COc1ccc(N(CCC(=O)NCCc2ccccc2)S(=O)(=O)c2ccc(C)cc2C)cc1`, the activity change, negative = activation is 54.9% (inactive).

On to `Nc1ccc2nn(-c3ccc(Cl)cc3)nc2c1`, for which the activity change, negative = activation is 83.8% (inactive).

In the case of `O=C(Nc1cccc(C(F)(F)F)c1)c1cnccn1`, the activity change, negative = activation is -50.6% (active).

Regarding `Oc1ccc(N=Cc2sc3ccccc3c2Cl)cc1`, the activity change, negative = activation is 64.8% (inactive).

Regarding `Cc1ccc(S(=O)(=O)C(C#N)c2nc3ccccc3nc2N2CCCC2)cc1C` (centres undefined), the activity change, negative = activation is 60% (inactive).

As to `CCN1C(=NCc2ccc(OC)cc2)N[C@@H](CCc2ccccc2)[C@H](C(=O)NCc2ccc(OC)cc2)[C@H]1C`, the activity change, negative = activation is 40.4% (inactive).

As to `COc1ccc(S(=O)(=O)/N=C2\C=C(NS(=O)(=O)c3ccccc3)C(=O)c3ccccc32)cc1`, the activity change, negative = activation is 79.2% (inactive).

On to `COc1ccc(/C=C2/C(=O)N(c3ccccc3)N=C2C)c(OC)c1`, for which the activity change, negative = activation is 80.1% (inactive).

Take `CCOc1[nH]n(-c2ccc(Cl)cc2)c(=O)c1C=Nc1ccc(O)cc1`: the activity change, negative = activation is 66.9% (inactive).

Consider `C=CCC[C@H](Cc1ccc(F)cc1)C(=O)OC[C@@H](NC(=O)[C@@H](CC=C)CC(=O)N[C@H](CO)Cc1ccccc1)C(C)(C)C`, for which the activity change, negative = activation was 40.6% (inactive).

With `CC(C)OCCCNC(=S)N1CCC(C(=O)c2ccc3c(c2)OCCO3)CC1`, the activity change, negative = activation is -164% (active).

In the case of `CCCCCCCCCCOC(=O)Cn1c(COc2ccc(C)cc2)[n+](C)c2ccccc21`, the activity change, negative = activation was 77.7% (inactive).

Consider `O=C(CCCN1CCc2[nH]c3ccc(F)cc3c2C1)c1ccc(F)cc1`, for which the activity change, negative = activation is 65% (inactive).

Regarding `C=CC1=C(C(=O)O)N2C(=O)[C@@H](NC(=O)/C(=N\OCC(=O)O)c3csc(N)n3)[C@H]2SC1`, the activity change, negative = activation was -78% (active).

For `CCN(CC(=O)NCc1cccs1)C(=O)c1cccc(S(=O)(=O)Nc2ccccc2OC)c1`, the activity change, negative = activation was 60.2% (inactive).

Turning to `Cc1c(-c2nn(C)c(=O)c3ccccc23)oc2ccc(F)cc2c1=O`, the activity change, negative = activation was 82% (inactive).

As for `CN1CCN(c2ccccc2NC(=O)COc2ccc(C3CCCCC3)cc2)CC1`, the activity change, negative = activation is 43.6% (inactive).

Regarding `N#CC1(C#N)C(C(=O)C23CC4CC(CC(C4)C2)C3)C12CCOCC2` (centres undefined), the activity change, negative = activation is -214% (active).

In the case of `O=c1[nH]cnc2c1c(-c1ccccc1)cn2-c1ccc(F)cc1`, the activity change, negative = activation is -47% (active).

In the case of `Cc1cc(C)n(-c2nc(SCC(=O)N3CCCC3)c3c4c(sc3n2)CCCC4)n1`, the activity change, negative = activation is 43.6% (inactive).

`Cc1cc2oc3ccc(NCCC4CCCN4C)cc3c(=O)c2cc1C` (centres undefined): the activity change, negative = activation is 46.9% (inactive).

Turning to `O=C(NCc1ccccn1)c1ccc2nc(-c3ccco3)c(-c3ccco3)nc2c1`, the activity change, negative = activation was 60.6% (inactive).

With `Clc1ccccc1CSc1nnc(-c2ccco2)c(-c2ccco2)n1`, the activity change, negative = activation was 49.9% (inactive).

As for `CC(C)n1cnc2c(NCc3ccccc3)cc(OCC3CCN(C)CC3)cc21`, the activity change, negative = activation is 96.4% (inactive).

Consider `NC(N)=N/N=C/c1ccc(OCc2ccc(Cl)cc2Cl)cc1`, for which the activity change, negative = activation is 65.5% (inactive).

Regarding `Cc1ccc(C(=O)N/N=C\c2cc(Br)c(Br)o2)cn1`, the activity change, negative = activation is 75.4% (inactive).

For `CCOC(=O)c1ccc(Nc2cc3ccccc3c(=O)[nH]2)cc1`, the activity change, negative = activation was 92.5% (inactive).

For `O=c1[nH]c2c(c(=O)n1Cc1ccccc1)CCC2`, the activity change, negative = activation is -300% (active).

`CCCCCCc1cc2cc(-c3nnc(-c4ccccc4)o3)c(=O)oc2cc1O`: the activity change, negative = activation is 67.8% (inactive).

In the case of `Cc1nn(CC(=O)Nc2ccc(C#N)cc2)c(C)c1[N+](=O)[O-]`, the activity change, negative = activation is -116% (active).

As for `CCCCCCCCCCOC(=O)Cn1c(COc2cccc(OC)c2)[n+](C)c2ccccc21`, the activity change, negative = activation was 65.3% (inactive).

In the case of `O=C(CCNS(=O)(=O)c1ccccc1)NCCSc1ccc(Br)cc1`, the activity change, negative = activation was 58.6% (inactive).

For the molecule `CC(C)n1cnc2c(NCc3ccccc3)cc(N[C@@H](CO)Cc3ccccc3)cc21`, the activity change, negative = activation was 94.5% (inactive).

Regarding `CCCC(=O)Nc1nc2ccc(NC(=O)c3c(F)c(F)c(OC)c(F)c3F)cc2s1`, the activity change, negative = activation was -393% (active).

As for `COc1ccc(S(=O)(=O)N2CCCCC2)cc1NC(=O)c1cc([N+](=O)[O-])ccc1N1CCOCC1`, the activity change, negative = activation is -42.8% (active).

In the case of `Cc1ccc(S(=O)(=O)N2CCN(C(=O)c3ccccc3-c3nc4ccccc4s3)CC2)c(C)c1`, the activity change, negative = activation is 40.3% (inactive).

As for `COc1ccc(Cl)cc1NC(=O)CCS(=O)(=O)c1ccc(Br)cc1`, the activity change, negative = activation is -182% (active).

Regarding `CN(C)S(=O)(=O)c1ccc2oc(SCC(=O)Nc3ccccc3F)nc2c1`, the activity change, negative = activation is 61.1% (inactive).

Consider `C=CCn1c(N)c(C(=O)OCC(C)C)c2nc3ccccc3nc21`, for which the activity change, negative = activation was 54.1% (inactive).

`c1ccc(C[C@H]2CNCCN2CCC23CC4CC(CC(C4)C2)C3)cc1`: the activity change, negative = activation was 47.5% (inactive).

Values taken from PubChem BioAssay AID489031 (Sanford-Burnham Center for Chemical Genomics, 2010).
